The list is not random: actives were taken first. Their share in the collection is about 3.5%.
MrgX1 allo act – allosterically activates human MrgX1 receptor signaling | MrgX1-HEK293, Fluo-4 calcium flux, FDSS; active compounds read high | 310,000 compounds, 0.63% hits | Q96LB2 | B-score at 10 µM | AID 588675;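 active = plate-corrected calcium response at least 3 library SD above typical, normal starting fluorescence, not activating the receptor alone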;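 note: compound read alongside a low EC10 to EC30 dose of BAM8-22 agonist; peak minus trough fluorescence over baseline measured at the second addition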
Target sequence (Q96LB2 whole entry, looked up): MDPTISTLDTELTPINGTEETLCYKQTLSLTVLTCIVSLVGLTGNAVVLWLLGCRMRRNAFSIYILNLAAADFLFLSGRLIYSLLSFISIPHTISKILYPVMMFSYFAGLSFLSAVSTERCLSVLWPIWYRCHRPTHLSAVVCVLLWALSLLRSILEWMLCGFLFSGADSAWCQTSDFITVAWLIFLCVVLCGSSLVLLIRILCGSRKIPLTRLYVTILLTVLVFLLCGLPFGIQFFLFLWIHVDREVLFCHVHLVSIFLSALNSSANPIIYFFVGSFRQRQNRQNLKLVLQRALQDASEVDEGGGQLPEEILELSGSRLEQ
MrgX1 antag – blocks BAM8-22 activation of human MrgX1 receptor | Q96LB2 | B-score at 10 µM | 310,000 compounds, 1.3% hits | AID 588676 | MRGX1-HEK293 calcium flux, Fluo-4, BAM8-22 antagonism; active compounds read low;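 active = calcium-response B-score plate-corrected more than 3 library SD below zero, starting fluorescence within 5 deviations, no agonist response on first addition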;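 note: peak minus trough fluorescence over baseline after final BAM8-22 challenge near maximal dose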
RGS4 inh – human RGS4 inhibition | HEK293 M3R/RGS4 inducible, Fluo-4 calcium flux; active compounds read high; triggered by carbachol at its EC20 | AID 463165 | 310,000 compounds, 0.45% hits | P49798 | B-score at 10 µM;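 active = B-score, a plate-corrected calcium signal, over three deviations above library mean, with baseline fluorescence within five deviations of library mean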;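 note: RGS4 expression induced by doxycycline in cells with stable M3 receptor; B-score is computed from the integrated fluorescence ratio over baseline after carbachol; higher B-score means a larger calcium signal and so more RGS4 inhibition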
Target sequence (P49798 whole entry, looked up): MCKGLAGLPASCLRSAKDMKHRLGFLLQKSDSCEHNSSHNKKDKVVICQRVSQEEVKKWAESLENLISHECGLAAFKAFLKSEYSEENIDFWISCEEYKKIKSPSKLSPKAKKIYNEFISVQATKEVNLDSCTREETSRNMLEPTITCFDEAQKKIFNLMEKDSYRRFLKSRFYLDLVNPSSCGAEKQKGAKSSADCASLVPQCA
MrgX1 ag – agonists of human MrgX1 receptor. 310,000 compounds, 0.44% hits. B-score at 10 µM. MrgX1-HEK293 cells, Fluo-4 calcium fluorescence, agonist mode; active compounds read high;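 active = calcium response B-score plate-corrected fluorescence ratio at least 3 library SD, with starting fluorescence B-score inside 5 SD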
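Material: MrgX1-expressing HEK293 cells; input: 15,000 cells per well; doses: test compound given as first of three sequential additions; schedule: overnight plating before 1 h dye loading; technique: Fluo-4 NW calcium-flux fluorescence, kinetic read; evaluation: baseline-normalised fluorescence change ratio, B-scored; control set: plate-wise positive and negative controls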
RGS4 pot – potentiators or activators of RGS4. HEK293 M3R/inducible RGS4, carbachol calcium flux Fluo4; active compounds read low. B-score at 10 µM. 310,000 compounds, 0.92% hits. AID 463111;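 active = B-score of the integrated calcium signal more than 4 SD below the library mean, with starting fluorescence not abnormally high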;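 note: negative B-score means reduced calcium response which marks RGS4 activation or potentiation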
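Assay system: HEK293 FlpIn-TREx cells, stable M3R, doxycycline-inducible RGS4 / Probe or stimulus: carbachol, ECmax concentration / Times: overnight RGS4 induction, 30 min dye load 37 °C, 20 min compound RT / Signal: kinetic calcium fluorescence imaging with Fluo4-AM dye, 2 µM / Measure: Agonist-evoked peak-minus-minimum fluorescence over baseline, integrated ratio, B score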
RGS4 block valid – validation of RGS4 inhibitors; shares compounds with RGS4 inh; HEK293 M3R/RGS4, carbachol calcium Fluo-4 fluorescence; carbachol added at its EC20; 0 = buffer wells, 100 = carbachol control; calcium response, % at 10 µM; 1,700 compounds, 65% hits;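 active = duplicate-averaged calcium response above the buffer-only control mean plus 5 SD of those controls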;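 note: integrated fluorescence ratio F max minus min over baseline F0; higher response in RGS4-induced cells means RGS4 inhibition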
RGS4 uninduced – counter-screen for RGS4 inhibitors: effect in non-induced cells; shares compounds with RGS4 inh; HEK293 M3R non-induced, carbachol calcium Fluo-4; submaximal (EC20) carbachol stimulus; buffer wells 0%, carbachol control wells 100%; activity (percent), % at 10 µM; 1,900 compounds, 20% hits; call rule not given here;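 note: RGS4 induction absent so cells express M3R without RGS4; higher means more calcium signal and flags a non-specific hit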
M3R basal Ca ctr – signal in non-induced cells without carbachol, RGS4 inhibitor counter-screen | HEK293 M3R/RGS4 non-induced, Fluo-4 calcium, no carbachol; normalised: buffer wells 0%, carbachol wells 100% | calcium response (agonist-mode artifact), % at 10 µM | shares compounds with RGS4 inh | 1,900 compounds, 22% hits | AID 493001;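 active = duplicate-averaged calcium rise in uninduced cells above buffer wells' mean plus 5 SD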
Each line names hits and unclear results; the compound was inactive in the other large screens (follow-up assays come after a bar, where shown).

COC(=O)[C@@H](Cc1c[nH]c2ccccc12)NC(=O)c1cc(=O)[nH]c2ccccc12	none
CCCNc1c(NS(=O)(=O)c2ccc(OC)c(OC)c2)c(=O)oc2ccccc12	none
O=C(CSc1cnc2ccccc2n1)c1ccc(F)cc1	none
Cc1ccc(C)c(CN2CCC(CNC(=O)Nc3ccc(Cl)cc3)CC2)c1	none
COc1ccc(-c2csc(Nc3ccc(S(=O)(=O)Nc4cc(OC)nc(OC)n4)cc3)n2)cc1	RGS4 inh 5.7 | RGS4 block valid 18% | RGS4 uninduced inactive | M3R basal Ca ctr inactive
Cc1ccc2[nH]c(=O)c(CN(Cc3cccs3)Cc3nnnn3CC3CCCO3)cc2c1 (centres undefined)	none
Cn1c(=O)c2c(nc(NCCNC(=O)c3ccco3)n2Cc2ccccc2)n(C)c1=O	none
Cc1ccc(C)c(NC(=O)CN(C)C(=O)c2cccc(S(=O)(=O)N3CCN(Cc4ccccc4)CC3)c2)c1	none
COc1cc2[nH]c(=O)c(C(=O)NCc3ccccc3Cl)c(O)c2cc1OC	none
Cc1nn(CC(=O)NCc2cccs2)c(=O)c2nn(-c3ccccc3)c(C)c12	none | RGS4 block valid inactive | RGS4 uninduced inactive | M3R basal Ca ctr inactive
CC(C)(O)c1[nH]c2cc(C(F)(F)F)ccc2c1C(C)(C)O	none
O=C(O)CSc1ncnc2scc(-c3ccccc3)c12	none
COC(=O)Nc1nn(-c2ccc(OC)cc2)c(=O)c(C#N)c1C	none
CCOc1ccc(Cl)cc1CNCCCSc1nc(C)cc(C)n1	none
NC(=O)CC(NC(=O)Cc1ccc(Br)cc1)c1ccc(NC2CCCCCC2)c([N+](=O)[O-])c1 (centres undefined)	none | RGS4 block valid inactive | RGS4 uninduced inactive | M3R basal Ca ctr inactive
Cc1cccc(NC(=O)CSc2nnc(CNC(=O)c3ccc(S(=O)(=O)N(C)C)cc3)n2-c2ccc(F)cc2)c1	none
O=C(Nc1cnc2ccccn2c1=O)c1ccc(Cl)cc1	RGS4 inh 4.85 | RGS4 block valid inactive | RGS4 uninduced inactive | M3R basal Ca ctr inactive
CC(=O)N1CC(=O)N=C1SCC(=O)Nc1nc(-c2ccccc2)c(-c2ccccc2)s1	RGS4 inh 8.7 | RGS4 block valid 29% | RGS4 uninduced inactive | M3R basal Ca ctr inactive
O=C1c2cccc3c([N+](=O)[O-])ccc(c23)C(=O)N1CCc1ccccn1	none
O=Cc1ccc(-n2nncc2-c2ccc([N+](=O)[O-])cc2)cc1	RGS4 inh 7.4 | RGS4 block valid 42% | RGS4 uninduced 66% | M3R basal Ca ctr inactive
Cc1ccc(/C=C/C(=O)c2ccccc(=O)c2O)cc1C	RGS4 inh 11 | RGS4 block valid 48% | RGS4 uninduced inactive | M3R basal Ca ctr 72%
Cc1ccc(-n2nc3c(c2NC(=O)C(C)(C)C)CS(=O)(=O)C3)cc1	none
CCc1ccc(NC(=O)CCS(=O)(=O)c2ccc(Cl)cc2)cc1	none
O=C(CCNS(=O)(=O)c1ccc(Br)cc1)NC1CCCCC1	none
